Each block holds one molecule with its values, some of them ahead of it.
How the values were obtained:
[1] = biological target: T1, Anoctamin-1 (Homo sapiens) (UniProt Q5XXA6); assay: Inhibition of human ANO1 channel expressed in HEK293 cells at 10 uM incubated for 10 mins by FLIPR assay relative to control; type: cell-based
T1 sequence (whole entry): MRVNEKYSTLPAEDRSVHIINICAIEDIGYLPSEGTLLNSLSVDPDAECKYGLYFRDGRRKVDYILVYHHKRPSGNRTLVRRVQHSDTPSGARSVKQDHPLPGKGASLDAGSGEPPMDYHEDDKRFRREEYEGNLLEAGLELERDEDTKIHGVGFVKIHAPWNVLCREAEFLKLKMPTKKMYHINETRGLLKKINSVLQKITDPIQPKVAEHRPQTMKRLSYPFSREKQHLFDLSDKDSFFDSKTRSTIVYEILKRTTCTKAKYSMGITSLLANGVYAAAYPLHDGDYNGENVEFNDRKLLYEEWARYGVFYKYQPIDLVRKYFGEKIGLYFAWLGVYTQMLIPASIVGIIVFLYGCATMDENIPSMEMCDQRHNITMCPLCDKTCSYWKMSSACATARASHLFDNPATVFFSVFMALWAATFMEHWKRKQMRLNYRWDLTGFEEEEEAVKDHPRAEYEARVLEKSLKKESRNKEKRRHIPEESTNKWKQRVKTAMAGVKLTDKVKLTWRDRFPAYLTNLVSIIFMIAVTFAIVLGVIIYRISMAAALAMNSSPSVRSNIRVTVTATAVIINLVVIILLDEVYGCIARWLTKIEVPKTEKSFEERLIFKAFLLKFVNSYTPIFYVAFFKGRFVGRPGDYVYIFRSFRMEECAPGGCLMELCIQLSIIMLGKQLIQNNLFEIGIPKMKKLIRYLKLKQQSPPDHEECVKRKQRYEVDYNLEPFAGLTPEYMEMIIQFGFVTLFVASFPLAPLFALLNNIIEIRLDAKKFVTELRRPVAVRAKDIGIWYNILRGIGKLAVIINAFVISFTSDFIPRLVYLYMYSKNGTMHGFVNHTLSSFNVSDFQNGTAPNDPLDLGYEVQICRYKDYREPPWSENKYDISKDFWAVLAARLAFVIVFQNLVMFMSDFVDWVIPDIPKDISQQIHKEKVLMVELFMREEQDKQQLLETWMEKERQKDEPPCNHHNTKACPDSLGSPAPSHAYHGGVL
Procedure, shortened: (§1)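 HEK293 cells expressing human ANO1, 50,000 cells/well, plated overnight. Loaded with FLIPR Red membrane-potential dye in HEPES-buffered saline (pH 7.4) for 40-60 min at room temperature. Compound added for 10 min at room temperature, final DMSO 0.5%.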

U138-MG = assay: Antiproliferative activity against human U138 cells overexpressing ANO1 assessed as reduction in cell viability at 100 uM measured after 72 hrs by Celltiter-glo assay; type: functional
Procedure, shortened: (§2)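 5.0×10^3 cells/well seeded, overnight, then compounds added as 1:4 serial dilutions in DMSO; viability read after 72 h with CellTiter-Glo luminescence. GI50 from fitted dose-response curves; triplicate wells, SD from three independent experiments. DMEM for U251 and U138, MEM for U87MG, both with 10% FBS and pen/strep, 37 °C, 5% CO2.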

[2] = Antiproliferative activity against mouse primary astrocytes assessed as reduction in cell viability at 100 uM measured after 72 hrs by Celltiter-Glo luminescent assay; type: cell-based, Astrocyte
Procedure, shortened: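 Primary astrocytes isolated from adult mouse brain by a previously reported method. 5.0×10^3 cells/well, compound as 1:4 serial DMSO dilutions, CellTiter-Glo viability at 72 h.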

U-251 [3] = assay: Antiproliferative activity against human U251 cells overexpressing ANO1 assessed as reduction in cell viability measured after 72 hrs by Celltiter-glo assay; type: functional; procedure, shortened: as §2
Anoctamin-1 [4] = biological target: T2, Anoctamin-1 (Homo sapiens, UniProt Q5XXA6); assay: Inhibition of human ANO1 channel expressed in HEK293 cells incubated for 10 mins by FLIPR assay; type: cell-based; procedure, shortened: as §1
T2 sequence (Q5XXA6 whole entry): T1 sequence (whole entry)

Anoctamin-1 [5] = biological target: T3, Anoctamin-1 (Mus musculus, UniProt Q8BHY3); assay: Inhibition of GFP-fused mouse ANO1 channel expressed in HEK293A cells assessed as inhibition of ATP-induced channel current amplitude at membrane potential of +80 mV by patch clamp electrophysiology assay; type: cell-based, HEK293-A
T3 sequence (Q8BHY3 whole entry): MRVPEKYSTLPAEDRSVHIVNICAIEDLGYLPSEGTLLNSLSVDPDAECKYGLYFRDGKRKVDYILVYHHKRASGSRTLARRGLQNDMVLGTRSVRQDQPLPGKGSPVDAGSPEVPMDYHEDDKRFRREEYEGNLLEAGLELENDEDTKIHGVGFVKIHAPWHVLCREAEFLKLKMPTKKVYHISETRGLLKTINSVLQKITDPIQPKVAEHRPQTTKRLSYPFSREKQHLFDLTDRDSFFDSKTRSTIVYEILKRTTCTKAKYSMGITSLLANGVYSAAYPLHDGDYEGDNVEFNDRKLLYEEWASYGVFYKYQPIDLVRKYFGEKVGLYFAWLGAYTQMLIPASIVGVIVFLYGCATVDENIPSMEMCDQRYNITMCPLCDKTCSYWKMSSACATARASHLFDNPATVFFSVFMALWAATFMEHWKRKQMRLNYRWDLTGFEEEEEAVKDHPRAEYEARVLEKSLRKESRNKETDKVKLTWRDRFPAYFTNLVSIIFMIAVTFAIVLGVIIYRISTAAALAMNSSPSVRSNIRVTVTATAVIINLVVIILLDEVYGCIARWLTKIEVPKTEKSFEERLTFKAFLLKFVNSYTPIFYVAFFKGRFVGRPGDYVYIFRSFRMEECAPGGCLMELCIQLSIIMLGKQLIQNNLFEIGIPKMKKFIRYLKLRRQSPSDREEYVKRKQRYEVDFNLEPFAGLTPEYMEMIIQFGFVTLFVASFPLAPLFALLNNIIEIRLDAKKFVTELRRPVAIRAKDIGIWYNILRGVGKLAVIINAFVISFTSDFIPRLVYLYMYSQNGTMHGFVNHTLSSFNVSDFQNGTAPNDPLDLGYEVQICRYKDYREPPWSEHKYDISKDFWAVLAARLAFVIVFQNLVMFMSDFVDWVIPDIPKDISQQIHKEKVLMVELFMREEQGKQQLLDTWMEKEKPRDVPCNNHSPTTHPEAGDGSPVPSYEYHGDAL
Procedure, shortened: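 Whole-cell recording at room temperature in HEK293A cells transfected with GFP-mANO1, GFP-mANO2 or GFP-mTTYH1. 1 s ramps from +80 to -80 mV, holding potential -10 mV. For ANO1/ANO2: pipette CsCl 146 mM with Ca-EGTA-NMDG, pH 7.3; bath NaCl-based, pH 7.3. For TTYH1: Tris-aspartate pipette (pH 7.2) and Tris-HCl bath (pH 7.4), with […] and BaCl2 added to block K+ channels, and hypotonic (220 mOsm/kg) bath. Washout recordings assessed reversibility.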

U-87 MG = assay: Antiproliferative activity against human U87MG cells overexpressing ANO1 assessed as reduction in cell viability at 100 uM measured after 72 hrs by Celltiter-glo assay; type: functional, U-87MG ATCC; procedure, shortened: as §2
U-251 [6] = assay: Antiproliferative activity against human U251 cells overexpressing ANO1 assessed as reduction in cell viability at 100 uM measured after 72 hrs by Celltiter-glo assay; type: functional; procedure, shortened: as §2

SMILES: NC(=O)c1c(NC(=S)NC(=O)c2cccc(Cl)c2)sc2c1CCC2
inhibition [1]: < 10%

SMILES: NC(=O)c1c(NC(=S)NC(=O)c2ccccc2Cl)sc2c1CCC2
inhibition at 100 µM (U138-MG): < 50%
inhibition [1]: 76.7%
inhibition at 72 h, 100 µM [2]: < 50%
GI50 (U-251 [3]): 94.6 µM
IC50 (Anoctamin-1 [4]): 2.29 µM
IC50 (Anoctamin-1 [5]): 3.12 µM
inhibition at 100 µM (U-87 MG): < 50%

SMILES: NC(=O)c1ccsc1NC(=O)c1ccco1
inhibition [1]: 39.5%

SMILES: Cc1ncsc1C(=O)NC(=S)Nc1sc2c(c1C(N)=O)CCC2
inhibition [1]: < 10%

SMILES: NC(=O)c1c(NC(=S)NC(=O)c2ccc(C(F)(F)F)cc2)sc2c1CCC2
inhibition [1]: < 10%

SMILES: CC(C)(C)C1CCc2c(sc(NC(=S)NC(=O)c3ccco3)c2C(N)=O)C1 (stereo not given)
inhibition [1]: 13.8%

SMILES: NC(=O)c1c(NC(=S)NC(=O)c2ccccc2)sc2c1CCCCC2
inhibition [1]: 21.1%

SMILES: CC(C)(C)C1CCc2c(sc(NC(=O)c3ccco3)c2C(N)=O)C1 (stereo not given)
inhibition [1]: < 10%

SMILES: CC(C)(C)C1CCc2c(sc(N)c2C(N)=O)C1 (stereo not given)
inhibition at 100 µM (U138-MG): < 50%
inhibition [1]: 80.1%
inhibition at 72 h, 100 µM [2]: < 50%
GI50 (U-251 [3]): 83.2 µM
IC50 (Anoctamin-1 [4]): 2.95 µM
IC50 (Anoctamin-1 [5]): 2.5 µM
inhibition at 100 µM (U-87 MG): < 50%

SMILES: NC(=O)c1c(NC(=S)NC(=O)c2ccco2)sc2c1CCCCC2
inhibition [1]: 21.8%

Further lines, with some results ahead:

inhibition [1]: < 10%
SMILES: COc1cc(C(=O)NC(=S)Nc2sc3c(c2C(N)=O)CCC3)cc(OC)c1OC

inhibition [1]: 12.5%
SMILES: CC(C)(C)C(=O)Nc1sc2c(c1C(N)=O)CCC2

inhibition [1]: < 10%
SMILES: NC(=O)c1c(NC(=O)c2ccco2)sc2c1CCCCC2

inhibition [1]: 67.9%
IC50 (Anoctamin-1 [4]): 4.79 µM
IC50 (Anoctamin-1 [5]): 4.07 µM
SMILES: CC(C)(C)C(=O)Nc1sc2c(c1C(N)=O)CCCCC2
inhibition at 100 µM (U138-MG): < 50%
inhibition at 72 h, 100 µM [2]: < 50%
inhibition at 100 µM (U-251 [6]): < 50%
inhibition at 100 µM (U-87 MG): < 50%

inhibition [1]: < 10%
SMILES: NC(=O)c1c(N)sc2c1CCCCC2

inhibition [1]: 22%
SMILES: CC(C)(C)C1CCc2c(sc(NC(=O)c3ccccc3)c2C(N)=O)C1 (stereo not given)

inhibition [1]: < 10%
SMILES: COc1ccc(C(=O)NC(=S)Nc2sc3c(c2C(N)=O)CCC3)cc1OC

From ChEMBL document CHEMBL4706565, “Anti-glioma effects of 2-aminothiophene-3-carboxamide derivatives, ANO1 channel blockers” (Eur J Med Chem, 2020)
